Data reported in ChEMBL document CHEMBL1129567, “Structure-based design of novel, urea-containing FKBP12 inhibitors” (J Med Chem, 1996).

biological target: Peptidyl-prolyl cis-trans isomerase FKBP1A (Homo sapiens, UniProt P62942); experiment: Apparent inhibition constant of Wild-type human recombinant FK506 binding protein 12; conditions: read-out: Ki app
In short: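 Wild-type human recombinant FKBP12 (E. coli-expressed, purified), 90 nM, chymotrypsin-coupled continuous spectrophotometric cis-trans isomerase assay with 100 µM cis succinyl-Ala-Leu-Pro-Phe-p-nitroanilide (stock in trifluoroethanol/240 mM LiCl) at 10 or 15 °C. Buffer: 50 mM HEPES pH 8.0, 100 mM NaCl, 100 µM 2-mercaptoethanol, 1% DMSO, 6 mg/mL chymotrypsin. Read for 5 min. Fit to competitive tight-binding equation corrected for uncatalyzed isomerization.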

Sequence of Peptidyl-prolyl cis-trans isomerase FKBP1A (P62942 whole entry): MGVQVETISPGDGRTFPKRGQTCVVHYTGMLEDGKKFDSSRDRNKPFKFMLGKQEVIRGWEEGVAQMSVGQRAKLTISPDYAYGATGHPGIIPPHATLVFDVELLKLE

Row | Compound | Ki [µM]
1 | COC(=O)[C@@H]1CCC[C@H]2CCN(Cc3ccccc3)C(=O)N21 | 67
2 | CC1(CNC(=O)N2CCCC[C@H]2C(=O)OCc2cccc(Oc3ccccc3)c2)CCCCC1 | 0.2
3 | CC(C)(C)CNC(=O)N1CCCC[C@H]1C(=O)OCc1cccc(Oc2ccccc2)c1 | 0.22
4 | CC(C)(C)CNC(=O)N1CCCC[C@H]1C(=O)OCc1ccccc1 | 0.79
5 | COc1cccc(CCCOC(=O)[C@@H]2CCCCN2C(=O)NCC(C)(C)C)c1 | 0.37
6 | CC1(CNC(=O)N2CCCC[C@H]2C(=O)OCc2ccccc2)CCCCC1 | 0.55
7 | CCCN1CC[C@@H]2CCC[C@@H](C(=O)OCc3ccccc3)N2C1=O | 24
8 | CCCN1CC[C@@H]2CCC[C@@H](C(=O)OC)N2C1=O | 83
9 | CC(C)(C)CNC(=O)N1CCCC[C@H]1C(=O)O[C@H](CCc1ccccc1)c1ccccc1 | 0.35
10 | CC(C)(CO)CNC(=O)N1CCCC[C@H]1C(=O)OCc1ccccc1 | 8.4
11 | CC(C)(C)CNC(=O)N1CCCC[C@H]1C(=O)OCCCCc1ccccc1 | 0.15
12 | C=C(C)CNC(=O)N1CCCC[C@H]1C(=O)OCc1ccccc1 | 7.2
13 | O=C(OCc1ccccc1)[C@@H]1CCCCN1C(=O)NCc1ccccc1 | 6.5
14 | O=C(OCc1ccccc1)[C@@H]1CCC[C@H]2CCN(Cc3ccccc3)C(=O)N21 | 14
15 | CC1(CNC(=O)N2CCCC[C@H]2C(=O)OCCCCc2ccccc2)CCCCC1 | 0.12
16 | CC1(CNC(=O)N2CCCC[C@H]2C(=O)OCc2ccccc2)CCCC1 | 0.57
17 | COc1cc(CCCOC(=O)[C@@H]2CCCCN2C(=O)NCC(C)(C)C)cc(OC)c1OC | 0.39
